Converted amounts (≈) assume the structure as drawn. The source made the active and inactive calls. The rule behind the calls is not given here.
Assays:
Rhizopus arrhizus [1] = assay: Antifungal activity against drug-susceptible Rhizopus oryzae UTHSC 06-3913 at 5 ug by disk diffusion assay; format: functional; settings: read-out: DIZ
Procedure, shortened: (§1)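 Neo-Sensitabs tablet diffusion on Mueller-Hinton agar, run per the mould guidelines. Tablets are 9 mm in diameter and carry 5 ug posaconazole. The read-out is the inhibition zone diameter in mm.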

Rhizopus arrhizus [2] = assay: Antifungal activity against drug-susceptible Rhizopus oryzae UTHSC 04-1220 after 24 to 48 hrs; format: functional
Procedure, shortened: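 Minimum fungicidal concentration: 20 µl from each microdilution well showing complete inhibition (optically clear) plated on potato dextrose agar, incubated 35°C for 24 to 48 h; MFC taken as lowest drug concentration giving no growth.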

Rhizopus arrhizus [3] = assay: Antifungal activity against drug-susceptible Rhizopus oryzae UTHSC 06-4133 at 5 ug by disk diffusion assay; format: functional; settings: read-out: DIZ; procedure, shortened: as §1
Rhizopus arrhizus [4] = assay: Antifungal activity against drug-susceptible Rhizopus oryzae UTHSC 2868 after 24 to 48 hrs; format: functional
Rhizopus arrhizus [5] = assay: Antifungal activity against drug-susceptible Rhizopus oryzae UTHSC 06-434 at 5 ug by disk diffusion assay; format: functional; settings: read-out: DIZ; procedure, shortened: as §1
Rhizopus arrhizus [6] = assay: Antifungal activity against drug-susceptible Rhizopus oryzae UTHSC 05-2975 by broth microdilution method; format: functional
Procedure, shortened: (§2)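 Posaconazole MIC in ug/ml, determined by broth microdilution following the CLSI guidelines for moulds (M38-A2).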

Rhizopus arrhizus [7] = assay: Antifungal activity against drug-intermediate Rhizopus oryzae UTHSC 05-3032 at 5 ug by disk diffusion assay; format: functional; settings: read-out: DIZ
Procedure, shortened: (§3)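 Neo-Sensitabs tablet diffusion on Mueller-Hinton agar, following the guidelines for molds. Tablets were 9 mm in diameter and held 5 µg of drug. The read-out was inhibition zone diameter in mm.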

Rhizopus arrhizus [8] = assay: Antifungal activity against drug-susceptible Rhizopus oryzae UTHSC 06-1351 after 24 to 48 hrs; format: functional
Procedure, shortened: (§4)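 Minimum fungicidal concentration taken from the broth microdilution plates. From each well with complete inhibition (optically clear), 20 ul is plated on potato dextrose agar. Plates are incubated at 35°C for 24 to 48 h. The MFC is the lowest drug concentration giving no growth.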

Rhizopus arrhizus [9] = assay: Antifungal activity against drug-susceptible Rhizopus oryzae UTHSC 04-1241 by broth microdilution method; format: functional
Procedure, shortened: (§5)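 CLSI broth microdilution for filamentous fungi (M38-A2); MIC recorded in µg/ml against clinical isolates; breakpoints applied at 24 h.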

Rhizopus arrhizus [10] = assay: Antifungal activity against drug-susceptible Rhizopus oryzae UTHSC 05-197 at 5 ug by disk diffusion assay; format: functional; settings: read-out: DIZ
Procedure, shortened: (§6)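 Neo-Sensitabs tablet diffusion on Mueller-Hinton agar, following guidelines for molds; 9 mm tablets containing 5 µg posaconazole; inhibition zone diameter measured in mm; zone breakpoints applied at 24 h.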

Rhizopus arrhizus [11] = assay: Antifungal activity against drug-susceptible Rhizopus oryzae UTHSC 04-2159 at 5 ug by disk diffusion assay; format: functional; settings: read-out: DIZ; procedure, shortened: as §6
Rhizopus arrhizus [12] = assay: Antifungal activity against drug-susceptible Rhizopus oryzae UTHSC 2868 by broth microdilution method; format: functional
Rhizopus arrhizus [13] = assay: Antifungal activity against drug-susceptible Rhizopus oryzae UTHSC 03-51 infected in OF1 mouse assessed as increase in mouse survival at 20-30 mg/kg, po bid treated 24 hrs after fungal infection; format: functional, organism-based
Procedure, shortened: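 Male OF1 mice (30 g) immunosuppressed 1 day before infection with cyclophosphamide 200 mg/kg i.p. plus 5-fluorouracil 150 mg/kg i.v.; challenged i.v. via tail vein with 2 × 10^4 CFU; oral gavage twice daily for 7 days from 24 h post-challenge; ceftazidime 5 mg/day s.c. days 1–7; untreated controls; 10 mice/group; survival checked daily to day 20.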

Rhizopus arrhizus [14] = assay: Antifungal activity against drug-susceptible Rhizopus oryzae UTHSC 06-434 after 24 to 48 hrs; format: functional; procedure, shortened: as §4
Rhizopus arrhizus [15] = assay: Antifungal activity against drug-susceptible Rhizopus oryzae UTHSC 04-2459 at 5 ug by disk diffusion assay; format: functional; settings: read-out: DIZ; procedure, shortened: as §6
Rhizopus arrhizus [16] = assay: Antifungal activity against drug-intermediate Rhizopus oryzae UTHSC 04-3109 after 24 to 48 hrs; format: functional
Rhizopus arrhizus [17] = assay: Antifungal activity against drug-susceptible Rhizopus oryzae UTHSC 05-3580 after 24 to 48 hrs; format: functional; procedure, shortened: as §4
Rhizopus arrhizus [18] = assay: Antifungal activity against drug-susceptible Rhizopus oryzae UTHSC 02-2882 infected in OF1 mouse assessed as increase in mouse survival at 20-30 mg/kg, po bid treated 24 hrs after fungal infection; format: functional, organism-based
Procedure, shortened: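 Survival model in male OF1 mice, 30 g. Mice were immunosuppressed 1 day before infection with cyclophosphamide 200 mg/kg i.p. plus 5-fluorouracil 150 mg/kg i.v., then infected i.v. via lateral tail vein with 2 × 10^4 CFU in 0.2 ml saline. Oral gavage at 10, 20 or 30 mg/kg BID began 24 h post-challenge for 7 days. Ceftazidime 5 mg/day s.c. was given days 1–7. Groups of 10 were checked daily for 20 days; untreated controls.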

Rhizopus arrhizus [19] = assay: Antifungal activity against drug-susceptible Rhizopus oryzae UTHSC 02-439 at 5 ug by disk diffusion assay; format: functional; settings: read-out: DIZ; procedure, shortened: as §3
Rhizopus arrhizus [20] = assay: Antifungal activity against drug-susceptible Rhizopus oryzae UTHSC 03-1826 at 5 ug by disk diffusion assay; format: functional; settings: read-out: DIZ; procedure, shortened: as §3
Rhizopus arrhizus [21] = assay: Antifungal activity against drug-susceptible Rhizopus oryzae UTHSC 06-4336 at 5 ug by disk diffusion assay; format: functional; settings: read-out: DIZ; procedure, shortened: as §1
Serum = assay: Drug level in human serum at 400 mg, po bid; format: ADME, organism-based; settings: in vivo
Rhizopus arrhizus [22] = assay: Antifungal activity against drug-susceptible Rhizopus oryzae UTHSC 06-89 infected in OF1 mouse assessed as reduction in brain fungal load at 10-30 mg/kg, po bid; format: functional, organism-based
Rhizopus arrhizus [23] = assay: Antifungal activity against drug-intermediate Rhizopus oryzae UTHSC 04-3109 infected in OF1 mouse assessed as reduction in kidney fungal load at 10-30 mg/kg, po bid treated 24 hrs after fungal infection; format: functional, organism-based
Procedure, shortened: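 Tissue burden in immunosuppressed male OF1 mice, using cyclophosphamide 200 mg/kg i.p. plus 5-fluorouracil 150 mg/kg i.v. on day −1. Mice received 2 × 10^4 CFU i.v. by tail vein, then oral gavage at 10, 20 or 30 mg/kg BID from 24 h post-challenge, with ceftazidime cover; untreated controls. Groups of 10 were killed on day 4. Kidneys and brains were homogenized in 2 ml saline, serially diluted 10-fold, plated on PDA and counted after 24 h at 35°C.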

Rhizopus arrhizus [24] = assay: Antifungal activity against drug-intermediate Rhizopus oryzae UTHSC 04-3109 by broth microdilution method; format: functional
Procedure, shortened: (§7)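 Broth microdilution MIC in µg/ml, run per the CLSI (formerly NCCLS) guideline for filamentous fungi, M38-A2.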

Rhizopus arrhizus [25] = assay: Antifungal activity against drug-susceptible Rhizopus oryzae UTHSC 04-1220 at 5 ug by disk diffusion assay; format: functional; settings: read-out: DIZ; procedure, shortened: as §6
Rhizopus arrhizus [26] = assay: Antifungal activity against drug-susceptible Rhizopus oryzae UTHSC 03-1826 by broth microdilution method; format: functional; procedure, shortened: as §7
Rhizopus arrhizus [27] = assay: Antifungal activity against drug-susceptible Rhizopus oryzae infected in OF1 mouse assessed as mouse survival at 30 mg/kg, po bid treated 24 hrs after fungal infection; format: functional
Rhizopus arrhizus [28] = assay: Antifungal activity against drug-susceptible Rhizopus oryzae UTHSC 02-439 by broth microdilution method; format: functional; procedure, shortened: as §7
Rhizopus arrhizus [29] = assay: Antifungal activity against drug-susceptible Rhizopus oryzae UTHSC 06-3913 after 24 to 48 hrs; format: functional; procedure, shortened: as §4
Rhizopus arrhizus [30] = assay: Antifungal activity against drug-susceptible Rhizopus oryzae UTHSC 06-4133 by broth microdilution method; format: functional; procedure, shortened: as §2
Rhizopus arrhizus [31] = assay: Antifungal activity against drug-susceptible Rhizopus oryzae UTHSC 05-1817 by broth microdilution method; format: functional; procedure, shortened: as §5

Structure (SMILES): CC[C@@H]([C@H](C)O)n1ncn(-c2ccc(N3CCN(c4ccc(OC[C@@H]5CO[C@@](Cn6cncn6)(c6ccc(F)cc6F)C5)cc4)CC3)cc2)c1=O [POSACONAZOLE]
- zone of inhibition at 5 µg/disc (Rhizopus arrhizus [1]): 20 mm
- MFC (Rhizopus arrhizus [2]): 1 µg/mL (≈ 1.43 µM)
- zone of inhibition at 5 µg/disc (Rhizopus arrhizus [3]): 23 mm
- MFC (Rhizopus arrhizus [4]): 8 µg/mL (≈ 11.4 µM)
- zone of inhibition at 5 µg/disc (Rhizopus arrhizus [5]): 15 mm
- MIC (Rhizopus arrhizus [6]): 1 µg/mL (≈ 1.43 µM)
- zone of inhibition at 5 µg/disc (Rhizopus arrhizus [7]): 14 mm
- MFC (Rhizopus arrhizus [8]): 0.5 µg/mL (≈ 0.713 µM)
- MIC (Rhizopus arrhizus [9]): 0.5 µg/mL (≈ 0.713 µM)
- zone of inhibition at 5 µg/disc (Rhizopus arrhizus [10]): 21 mm
- zone of inhibition at 5 µg/disc (Rhizopus arrhizus [11]): 20 mm
- MIC (Rhizopus arrhizus [12]): 1 µg/mL (≈ 1.43 µM)
- Activity (Rhizopus arrhizus [13]): Active
- MFC (Rhizopus arrhizus [14]): 1 µg/mL (≈ 1.43 µM)
- zone of inhibition at 5 µg/disc (Rhizopus arrhizus [15]): 18 mm
- MFC (Rhizopus arrhizus [16]): > 16 µg/mL
- MFC (Rhizopus arrhizus [17]): 1 µg/mL (≈ 1.43 µM)
- Activity (Rhizopus arrhizus [18]): Active
- zone of inhibition at 5 µg/disc (Rhizopus arrhizus [19]): 22 mm
- zone of inhibition at 5 µg/disc (Rhizopus arrhizus [20]): 18 mm
- zone of inhibition at 5 µg/disc (Rhizopus arrhizus [21]): 20 mm
- Drug uptake (Serum): < 1 µg/mL
- Activity (Rhizopus arrhizus [22]): Active
- Activity (Rhizopus arrhizus [23]): Active
- MIC (Rhizopus arrhizus [24]): 2 µg/mL (≈ 2.85 µM)
- zone of inhibition at 5 µg/disc (Rhizopus arrhizus [25]): 20 mm
- MIC (Rhizopus arrhizus [26]): 0.5 µg/mL (≈ 0.713 µM)
- Activity (Rhizopus arrhizus [27]): 30%
- MIC (Rhizopus arrhizus [28]): 0.25 µg/mL (≈ 0.357 µM)
- MFC (Rhizopus arrhizus [29]): 4 µg/mL (≈ 5.71 µM)
- MIC (Rhizopus arrhizus [30]): 0.5 µg/mL (≈ 0.713 µM)
- MIC (Rhizopus arrhizus [31]): 0.25 µg/mL (≈ 0.357 µM)

— ChEMBL document CHEMBL1255417, “Correlation between in vitro activity of posaconazole and in vivo efficacy against Rhizopus oryzae infection in mice” (Antimicrob Agents Chemother, 2010)
